Legend:
[1] = Inhibitory concentration against ACPD-sensitive radioligand [3H]glutamate binding to Group II Metabotropic glutamate receptor in rat forebrain membranes; type: cell membranes, Membrane
How it was run: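 Rat forebrain membranes; displacement of ACPD-sensitive [3H]glutamate binding (10 nM radioligand).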

[2] = target: Glutamate receptor ionotropic, AMPA (Rattus norvegicus, UniProt P19490+P19491+P19492+P19493); assay: Inhibitory concentration against radioligand [3H]AMPA binding to Ionotropic glutamate receptor AMPA in rat forebrain membranes; type: cell membranes, Membrane
Mus musculus [3] = assay: Intraperitoneal effective dose evaluated in mice by mouse limbic seizure assay; type: functional, Limbic system
How it was run: (§1)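 Male NIH Swiss mice (20-25 g) given test drug ip or po 30 min before unilateral intracerebral 1S,3R-ACPD (400 nmol), injected 2 mm lateral to bregma at 3.7 mm depth. Scored as the number of animals showing limbic seizures (clonic forelimb contractions, rearing, falling) during the observation period. ED50 in mg/kg.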

Rattus norvegicus [4] = species: Rattus norvegicus; assay: Compound was evaluated by measuring the ability to influence forskolin-stimulated cAMP formation in adult rat cerebral cortical slices; type: functional
How it was run: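 Adult rat cerebral cortical slices; cAMP formation stimulated with forskolin (30 µM), and suppression of that cAMP formation measured. EC50 values derived from concentration-response curves.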

[5] = target: Glutamate receptor ionotropic, kainate; assay: Inhibitory concentration against radioligand [3H]-Kainate binding to Ionotropic glutamate receptor kainate in rat forebrain membranes; type: cell membranes, Membrane
How it was run: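 Rat forebrain membranes; displacement of [3H]kainate (5 nM) binding. Compounds screened at concentrations up to 100 µM (triplicate analysis at 1, 10 and 100 µM).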

Glutamate NMDA receptor = assay: Inhibitory concentration against radioligand [3H]CGS-19,755 binding to N-methyl-D-aspartate glutamate receptor in rat forebrain membranes; type: cell membranes, Membrane
How it was run: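 Rat forebrain membranes; displacement of [3H]CGS19755 (10 nM) binding. Compounds screened at concentrations up to 100 µM (triplicate analysis at 1, 10 and 100 µM).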

Mus musculus [6] = species: Mus musculus; assay: Oral effective dose was evaluated in mice by automated elevated plus-maze assay; type: functional
How it was run: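 Male NIH Swiss mice (20-35 g), acclimated ≥3 days on a 12 h light/dark cycle, dosed 30 min before a 5-min test on an automated elevated plus maze. Mice started on the closed platform; closed arm, open arm and nosepoke counts recorded. Dose-response for open arm activity gives the ED50 (mg/kg).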

Rattus norvegicus [7] = species: Rattus norvegicus; assay: Compound was evaluated by measuring the ability to influence stimulated basal [3H]-IP formation in adult rat cerebral cortical slices.; type: functional
How it was run: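 Rat cerebral cortical slices labeled for [3H]phosphoinositide hydrolysis; accumulation of tritiated inositol monophosphates ([3H]IP) measured against basal levels. Concentrations tested up to 300 µM.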

Mus musculus [8] = species: Mus musculus; assay: Oral effective dose evaluated in mice by mouse limbic seizure assay; type: functional, Limbic system; how it was run: as §1

SMILES | IC50 [1] [µM] | IC50 [2] [µM] | ED50 (Mus musculus [3]) [mg/kg] | EC50 (Rattus norvegicus [4]) [µM] | IC50 [5] [µM] | IC50 (Glutamate NMDA receptor) [µM] | ED50 (Mus musculus [6]) [mg/kg] | EC50 (Rattus norvegicus [7]) [µM] | ED50 (Mus musculus [8]) [mg/kg] | EC50 (Rattus norvegicus [4]; Rattus norvegicus) [µM]
N[C@@]1(C(=O)O)CC[C@H]2[C@H](C(=O)O)[C@H]21 (stereo in doubt; (-)-9) | > 100 | > 100 | > 100 | > 300 | > 100 | > 100 | – | – | – | –
N[C@@]1(C(=O)O)CC[C@H]2[C@H](C(=O)O)[C@H]21 (stereo in doubt; (+)-9) | 0.18 | – | 17 | 0.055 | – | – | 0.5 | > 300 | 45.6 | –
N[C@H](C(=O)O)[C@H]1C[C@@H]1C(=O)O | 0.454 | – | – | – | > 100 | > 100 | – | 25.4 | – | 1.1
N[C@]1(C(=O)O)CC[C@H]2[C@H](C(=O)O)[C@H]21 (racemic) | > 100 | > 100 | – | – | > 100 | 62.4 | – | – | – | –
N[C@@]1(C(=O)O)CC[C@H]2[C@H](C(=O)O)[C@H]21 (racemic) | 0.318 | – | – | 0.086 | – | – | – | – | – | –

— ChEMBL document CHEMBL1130337 (J Med Chem, 1997)
